According to ChEMBL document CHEMBL1157503, “Affinity of 3-acyl substituted 4-quinolones at the benzodiazepine site of GABA(A) receptors” (Bioorg Med Chem, 2008):

What was measured:
[1] = Displacement of [3H]flumazenil from GABAA receptor in rat cortical membrane; assay type: cell membranes
How it was run: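 Rat cortex homogenized in Tris-HCl (30 mM, pH 7.4), washed by repeated centrifugation at 27,000g, incubated 30 min at 37 °C, then stored at −20 °C. About 50 µg protein per 0.55 ml assay in Tris-citrate (50 mM, pH 7.1) was incubated with 1 nM ³H-flumazenil for 40 min at 0–4 °C, then filtered on GF/C. Nonspecific binding was set with 1 µM clonazepam.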

[2] = Displacement of [3H]flumazenil from human recombinant GABAA alpha-3-beta-2-gamma-2S receptor expressed in HEK293 cells; assay type: cell-based
How it was run: (§1)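 HEK 293 membranes expressing human α1β2γ2s, α2β2γ2s or α3β2γ2s receptors, about 25 µg protein per 0.55 ml assay in Tris-citrate (50 mM, pH 7.1). Incubated with 1 nM ³H-flumazenil (final) for 40 min at 0–4 °C, then GF/C filtration and ice-cold washes. Nonspecific binding was set with 1 µM clonazepam. […] Mean ± SD of three determinations.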

Homo sapiens [3] = species: Homo sapiens; assay: Selectivity ratio of Ki for human recombinant GABAA alpha-3-beta-2-gamma-2S receptor to Ki for human recombinant GABAA alpha-1-beta-2-gamma-2S receptor
How it was run: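 Ratio of the Ki at human α3β2γ2s to the Ki at human α1β2γ2s, both from ³H-flumazenil (1 nM) displacement in HEK 293 membranes (40 min, 0–4 °C, 1 µM clonazepam nonspecific).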

[4] = target: T1, GABA-A receptor; alpha-1/beta-2/gamma-2 (Homo sapiens, UniProt P14867+P18507+P47870); assay: Displacement of [3H]flumazenil from human recombinant GABAA alpha-1-beta-2-gamma-2S receptor expressed in HEK293 cells; assay type: cell-based; how it was run: as §1
T1 sequence (P14867 whole entry): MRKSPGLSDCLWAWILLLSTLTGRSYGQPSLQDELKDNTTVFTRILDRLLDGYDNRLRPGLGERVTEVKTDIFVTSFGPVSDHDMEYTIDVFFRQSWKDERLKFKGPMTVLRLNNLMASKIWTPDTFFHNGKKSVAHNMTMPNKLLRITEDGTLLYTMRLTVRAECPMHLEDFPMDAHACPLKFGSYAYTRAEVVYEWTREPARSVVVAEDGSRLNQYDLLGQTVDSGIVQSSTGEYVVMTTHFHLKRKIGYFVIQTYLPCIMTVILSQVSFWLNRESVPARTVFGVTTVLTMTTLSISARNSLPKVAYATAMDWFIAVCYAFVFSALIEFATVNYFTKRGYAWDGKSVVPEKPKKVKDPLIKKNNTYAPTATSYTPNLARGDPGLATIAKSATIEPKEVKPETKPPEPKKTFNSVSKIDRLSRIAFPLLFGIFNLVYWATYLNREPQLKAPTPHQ
T1 sequence (P47870 whole entry): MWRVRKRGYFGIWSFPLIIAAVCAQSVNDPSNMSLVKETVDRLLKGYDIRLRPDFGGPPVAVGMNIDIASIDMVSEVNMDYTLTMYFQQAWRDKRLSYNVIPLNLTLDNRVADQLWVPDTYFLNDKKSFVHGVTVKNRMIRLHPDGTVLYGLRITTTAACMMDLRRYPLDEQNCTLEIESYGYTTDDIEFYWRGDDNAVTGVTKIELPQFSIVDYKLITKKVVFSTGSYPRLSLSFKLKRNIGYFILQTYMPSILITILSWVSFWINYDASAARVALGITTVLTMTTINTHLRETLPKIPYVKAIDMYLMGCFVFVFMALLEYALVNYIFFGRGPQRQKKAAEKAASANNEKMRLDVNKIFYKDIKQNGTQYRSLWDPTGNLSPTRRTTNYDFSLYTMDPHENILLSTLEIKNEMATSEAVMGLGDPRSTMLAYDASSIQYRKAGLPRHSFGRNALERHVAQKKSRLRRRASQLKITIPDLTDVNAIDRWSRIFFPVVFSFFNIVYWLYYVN
T1 sequence (P18507 whole entry): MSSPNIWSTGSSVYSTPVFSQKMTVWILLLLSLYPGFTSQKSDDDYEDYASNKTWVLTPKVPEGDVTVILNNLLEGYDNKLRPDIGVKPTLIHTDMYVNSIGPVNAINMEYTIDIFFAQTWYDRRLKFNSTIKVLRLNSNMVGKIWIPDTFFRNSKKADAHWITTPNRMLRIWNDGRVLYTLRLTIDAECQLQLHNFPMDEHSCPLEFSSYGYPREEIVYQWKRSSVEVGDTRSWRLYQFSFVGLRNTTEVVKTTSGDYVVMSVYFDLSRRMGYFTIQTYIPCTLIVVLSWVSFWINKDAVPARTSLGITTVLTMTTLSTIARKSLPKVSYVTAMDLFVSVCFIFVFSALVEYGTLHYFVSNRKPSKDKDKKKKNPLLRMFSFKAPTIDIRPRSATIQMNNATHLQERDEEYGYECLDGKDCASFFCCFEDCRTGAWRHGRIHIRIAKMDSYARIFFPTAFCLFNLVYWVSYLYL

[5] = Displacement of [3H]flumazenil from human recombinant GABAA alpha-2-beta-2-gamma-2S receptor expressed in HEK293 cells; assay type: cell-based; how it was run: as §1
Homo sapiens [6] = species: Homo sapiens; assay: Selectivity ratio of Ki for human recombinant GABAA alpha-2-beta-2-gamma-2S receptor to Ki for human recombinant GABAA alpha-1-beta-2-gamma-2S receptor
How it was run: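 Displacement of 1 nM [3H]flumazenil from HEK 293 membranes expressing human α2β2γ2s or α1β2γ2s receptors (about 25 µg protein per 0.55 ml), in 50 mM Tris-citrate pH 7.1, 40 min at 0–4 °C. Filtered on glass fibre. Nonspecific binding with 1 µM clonazepam. IC50 from 4–6 concentrations. […] Ratio is Ki α2/Ki α1.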

SMILES	Ki [1]	Ratio Ki (Homo sapiens [3])	Ki [4]	Ki [2]	Ki [5]	Ratio Ki (Homo sapiens [6])
CCc1ccc2[nH]cc(C(=O)CCC(C)(C)C)c(=O)c2c1	19 nM	–	–	–	–	–
O=C(CC1CCCC1)c1c[nH]c2ccc(Cc3ccccc3)cc2c1=O	1 nM	25	0.51 nM	13 nM	–	–
O=C(CC1CCCC1)c1c[nH]c2ccc(Cc3cccnc3)cc2c1=O	1.5 nM	26	0.88 nM	23 nM	–	–
CCCCC(=O)c1c[nH]c2ccc(Cc3ccccn3)cc2c1=O	0.23 nM	16	0.14 nM	2.2 nM	–	–
CCc1ccc2[nH]cc(C(=O)CCC(C)C)c(=O)c2c1	2.5 nM	–	–	–	–	–
CCCCC(=O)c1c[nH]c2ccc(Cc3ccccc3)cc2c1=O	0.17 nM	5	0.12 nM	0.61 nM	0.4 nM	3
CCCCC(=O)c1c[nH]c2ccc([N+](=O)[O-])cc2c1=O	0.87 nM	–	–	–	–	–
CCCCC(=O)c1c[nH]c2ccc(-c3ccccc3)cc2c1=O	28 nM	–	–	–	–	–
CCOC(=O)c1c[nH]c2ccc(Cc3ccccc3)cc2c1=O	1.4 nM	27	–	7.2 nM	–	–
CCCCC(=O)c1c[nH]c2ccc(Cc3ccc4ccccc4c3)cc2c1=O	1.3 nM	3	2.7 nM	8.8 nM	22 nM	8
CCCCC(=O)c1c[nH]c2ccc(CCc3ccccc3)cc2c1=O	0.42 nM	2	0.53 nM	1.1 nM	1.7 nM	3
CCCCC(=O)c1c[nH]c2ccc(CCCc3ccccc3)cc2c1=O	2.5 nM	4	3.2 nM	14.3 nM	16 nM	5
CCCCC(=O)c1c[nH]c2ccc(CC)cc2c1=O	0.9 nM	7	0.38 nM	2.8 nM	1.6 nM	4
CCCCC(=O)c1c[nH]c2ccc(Br)cc2c1=O	0.54 nM	–	–	–	–	–
CCc1ccc2[nH]cc(C(=O)CC3CCCC3)c(=O)c2c1	7.9 nM	15	5.1 nM	74 nM	31 nM	6

Second part, led by results:

Ki [1]	Ratio Ki (Homo sapiens [3])	Ki [4]	SMILES	Ki [2]	Ki [5]	Ratio Ki (Homo sapiens [6])
0.98 nM	–	–	CCCCCC(=O)c1c[nH]c2ccc(CC)cc2c1=O	–	–	–
–	–	0.27 nM	CCOC(=O)c1cnc2ccc(Cc3ccccc3)cc2c1O	–	–	–
2.1 nM	–	–	CCCCCCC(=O)c1c[nH]c2ccc(CC)cc2c1=O	–	–	–
18 nM	–	–	CCc1ccc2[nH]cc(C(=O)CC(C)CC)c(=O)c2c1 (stereo unspecified)	–	–	–
30 nM	–	–	CCc1ccc2[nH]cc(C(=O)CC3CCCCC3)c(=O)c2c1	–	–	–
0.22 nM	13	0.12 nM	CCCC(=O)c1c[nH]c2ccc(Cc3ccccc3)cc2c1=O	1.56 nM	0.81 nM	7
0.27 nM	18	0.12 nM	CCCCC(=O)c1c[nH]c2ccc(Cc3cccnc3)cc2c1=O	2.2 nM	–	–
0.53 nM	5	0.39 nM	CCCCC(=O)c1c[nH]c2ccc(Cc3ccncc3)cc2c1=O	2.1 nM	2.7 nM	7
2.2 nM	9	0.97 nM	CCCCC(=O)c1c[nH]c2ccccc2c1=O	9.2 nM	–	–
20 nM	9	5.9 nM	CCOC(=O)c1cnc2ccc(CC)cc2c1O	52 nM	–	–
69 nM	–	–	CCc1ccc2[nH]cc(C(=O)Cc3ccccc3)c(=O)c2c1	–	–	–
